Assay [1] is described as follows: Inhibition of acetyl-CoA acetyltransferase (unknown origin). Also noted: species or system Homo sapiens.
Assay [2] deals with T1, Acyl-CoA desaturase 1 (Mus musculus, UniProt P13516).
T1 sequence (P13516 whole entry): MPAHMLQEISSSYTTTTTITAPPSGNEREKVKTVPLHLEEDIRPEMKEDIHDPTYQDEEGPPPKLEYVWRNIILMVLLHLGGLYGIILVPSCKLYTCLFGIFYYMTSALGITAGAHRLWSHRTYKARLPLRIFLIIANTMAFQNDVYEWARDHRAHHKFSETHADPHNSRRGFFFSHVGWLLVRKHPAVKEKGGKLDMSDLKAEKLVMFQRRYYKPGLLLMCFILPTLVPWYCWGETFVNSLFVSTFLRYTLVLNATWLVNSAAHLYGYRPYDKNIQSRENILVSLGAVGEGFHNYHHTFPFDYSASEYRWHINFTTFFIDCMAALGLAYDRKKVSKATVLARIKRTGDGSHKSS
Put plainly: Inhibition of mouse liver microsome SCD assessed as reduction in [3H]H2O production using stearoyl [9,10-3H]CoA as substrate in presence of NADH incubated for 30 mins by scintillation counting method. Format: microsomes. The essentials: (§1)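 Desaturation of [9,10-3H]stearoyl-CoA measured as released [3H]H2O. Water was separated from charcoal-adsorbed substrate by filtration and counted by scintillation. Remaining activity = (compound − background)/(control − background). DMSO wells served as control and pre-stopped wells as background. IC50 was interpolated from the two points bracketing 50%.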

Assay [3] deals with T2, Stearoyl-CoA desaturase (Homo sapiens, UniProt O00767).
T2 sequence (O00767 whole entry): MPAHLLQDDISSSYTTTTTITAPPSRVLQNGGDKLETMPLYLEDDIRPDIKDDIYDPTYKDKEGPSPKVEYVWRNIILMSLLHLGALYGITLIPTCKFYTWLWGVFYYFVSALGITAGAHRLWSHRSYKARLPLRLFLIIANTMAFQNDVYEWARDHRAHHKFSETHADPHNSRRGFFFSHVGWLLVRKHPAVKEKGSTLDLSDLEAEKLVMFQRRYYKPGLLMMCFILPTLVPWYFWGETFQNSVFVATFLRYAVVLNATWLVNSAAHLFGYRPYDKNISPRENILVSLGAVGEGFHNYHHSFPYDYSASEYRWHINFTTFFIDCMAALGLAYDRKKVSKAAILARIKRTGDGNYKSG
Description: Inhibition of recombinant human SCD1 expressed in baculovirus expression system assessed as reduction in [3H]H2O production using stearoyl [9,10-3H]CoA as substrate in presence of NADH incubated for 30 mins by scintillation counting method. The essentials:
as §1

For assay [4], the target named is Acyl-CoA (8-3)-desaturase (Homo sapiens, UniProt O60427). Put plainly: Inhibition of delta-5 fatty acid desaturase (unknown origin).
Acyl-CoA (8-3)-desaturase, sequence (O60427 whole entry): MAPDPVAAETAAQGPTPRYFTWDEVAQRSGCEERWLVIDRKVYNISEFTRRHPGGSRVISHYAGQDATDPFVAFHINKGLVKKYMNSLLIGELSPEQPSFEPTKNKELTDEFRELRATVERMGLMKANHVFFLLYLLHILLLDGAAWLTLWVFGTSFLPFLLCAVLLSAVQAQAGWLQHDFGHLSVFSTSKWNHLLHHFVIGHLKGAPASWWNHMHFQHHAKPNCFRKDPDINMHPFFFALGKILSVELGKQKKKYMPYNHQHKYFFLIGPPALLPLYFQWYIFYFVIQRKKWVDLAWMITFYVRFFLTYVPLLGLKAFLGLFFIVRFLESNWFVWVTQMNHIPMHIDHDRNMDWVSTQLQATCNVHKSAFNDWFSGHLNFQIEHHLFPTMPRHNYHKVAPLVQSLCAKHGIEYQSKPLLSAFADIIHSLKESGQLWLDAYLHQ

For `O=C(Nc1ccncc1)c1ccc(COc2ccccc2Cl)cc1`, the IC50 in assay [1] was > 30000 nM; in assay [2], 510 nM; in assay [3] it was 1400 nM; in assay [4] it was > 30000 nM.

Usually IC50 stands for the concentration at which inhibition is half-maximal.
